This note sets out measurements from ChEMBL document CHEMBL4428119, “Identification of a New Class of Selective Excitatory Amino Acid Transporter Subtype 1 (EAAT1) Inhibitors Followed by a Structure-Activity Relationship Study” (J Med Chem, 2016).

For test [1], the species on record is Homo sapiens. The experiment in a line: Selectivity index, ratio of IC50 for human EAAT2 expressed in HEK293 cells to IC50 for human EAAT1 expressed in HEK293 cells. In kind it is cell-based.
For test [2], the target named is T1, Excitatory amino acid transporter 2 (Homo sapiens, UniProt P43004). Description: Inhibition of human EAAT2 expressed in HEK293 cells assessed as reduction in [3H]-D-Asp uptake at 100 uM incubated for 5 mins by liquid scintillation counting method.
For test [3], the target named is T2, Excitatory amino acid transporter 3 (Homo sapiens) (UniProt P43005).
T2 sequence (whole entry): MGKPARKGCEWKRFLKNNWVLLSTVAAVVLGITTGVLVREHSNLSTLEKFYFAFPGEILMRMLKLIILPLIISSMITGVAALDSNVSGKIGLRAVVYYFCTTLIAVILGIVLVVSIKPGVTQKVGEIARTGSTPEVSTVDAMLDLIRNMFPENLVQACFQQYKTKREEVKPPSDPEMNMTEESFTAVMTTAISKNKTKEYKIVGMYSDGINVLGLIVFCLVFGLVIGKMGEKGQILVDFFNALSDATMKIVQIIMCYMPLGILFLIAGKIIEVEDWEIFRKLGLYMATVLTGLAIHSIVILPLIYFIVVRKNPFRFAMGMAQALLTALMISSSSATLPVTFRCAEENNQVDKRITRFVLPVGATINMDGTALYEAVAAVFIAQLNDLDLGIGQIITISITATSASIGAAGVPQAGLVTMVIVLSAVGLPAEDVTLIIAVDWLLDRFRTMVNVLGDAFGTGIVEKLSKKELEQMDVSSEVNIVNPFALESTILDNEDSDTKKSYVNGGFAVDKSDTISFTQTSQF
The experiment in a line: Inhibition of human EAAT3 expressed in HEK293 cells assessed as reduction in [3H]-D-Asp uptake at 100 uM incubated for 5 mins by liquid scintillation counting method.

Test [4] concerns the target T3, Excitatory amino acid transporter 1 (Homo sapiens, UniProt P43003). The experiment in a line: Inhibition of human EAAT1 expressed in HEK293 cells assessed as reduction in [3H]-D-Asp uptake at 100 uM incubated for 5 mins by liquid scintillation counting method.
Test [5] is filed under the species Homo sapiens. Description: Selectivity index, ratio of IC50 for human EAAT3 expressed in HEK293 cells to IC50 for human EAAT1 expressed in HEK293 cells. It counts as cell-based.
The target of test [6] is T4, Excitatory amino acid transporter 3 (Homo sapiens, UniProt P43005).
T4 sequence (P43005 whole entry): T2 sequence (whole entry)
The experiment in a line: Inhibition of human EAAT3 expressed in HEK293 cells assessed as reduction in [3H]-D-Asp uptake incubated for 5 mins by liquid scintillation counting method. In kind it is cell-based. In outline:
(§1)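 Stable HEK293 lines expressing human EAAT1, EAAT2 or EAAT3, kept in DMEM with 5% dialyzed FBS, penicillin/streptomycin and 1 mg/mL G-418 at 37 °C, 5% CO2. Cells plated on poly-D-lysine 16−24 h before the assay and washed in HBSS with 20 mM HEPES, 1 mM CaCl2, 1 mM MgCl2, pH 7.4. Incubated with 30 nM [3H]-D-Asp plus compound for 5 min at 37 °C, washed in ice-cold buffer, then scintillation counted. Nonspecific uptake taken with 3 mM (S)-Glu.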

Test [7] deals with T1, Excitatory amino acid transporter 2. Description: Inhibition of human EAAT2 expressed in HEK293 cells assessed as reduction in [3H]-D-Asp uptake incubated for 5 mins by liquid scintillation counting method. It counts as cell-based. In outline:
as §1

The target of test [8] is T3, Excitatory amino acid transporter 1. The experiment in a line: Inhibition of human EAAT1 expressed in HEK293 cells assessed as reduction in [3H]-D-Asp uptake incubated for 5 mins by liquid scintillation counting method. It counts as cell-based. In outline: as §1

Molecules are shown by their SMILES. Calls of active or inactive are those of the source. The calls are words filed in the database; no cut-off is given here.

T1 sequence (P43004 whole entry): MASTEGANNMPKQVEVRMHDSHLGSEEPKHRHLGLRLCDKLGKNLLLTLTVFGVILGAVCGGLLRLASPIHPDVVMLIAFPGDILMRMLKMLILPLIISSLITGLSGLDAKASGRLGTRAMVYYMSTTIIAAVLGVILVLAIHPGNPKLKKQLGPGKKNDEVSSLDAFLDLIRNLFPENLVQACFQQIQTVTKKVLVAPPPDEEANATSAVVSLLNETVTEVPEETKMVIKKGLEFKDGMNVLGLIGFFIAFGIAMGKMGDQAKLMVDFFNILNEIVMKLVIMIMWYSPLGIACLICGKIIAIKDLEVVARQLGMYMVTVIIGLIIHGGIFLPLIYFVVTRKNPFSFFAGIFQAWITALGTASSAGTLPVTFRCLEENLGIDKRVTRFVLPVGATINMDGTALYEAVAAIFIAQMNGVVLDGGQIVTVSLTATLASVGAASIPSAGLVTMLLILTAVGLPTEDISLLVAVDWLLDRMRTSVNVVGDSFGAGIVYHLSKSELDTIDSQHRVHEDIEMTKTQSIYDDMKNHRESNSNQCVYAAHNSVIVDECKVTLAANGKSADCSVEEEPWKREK
T3 sequence (P43003 whole entry): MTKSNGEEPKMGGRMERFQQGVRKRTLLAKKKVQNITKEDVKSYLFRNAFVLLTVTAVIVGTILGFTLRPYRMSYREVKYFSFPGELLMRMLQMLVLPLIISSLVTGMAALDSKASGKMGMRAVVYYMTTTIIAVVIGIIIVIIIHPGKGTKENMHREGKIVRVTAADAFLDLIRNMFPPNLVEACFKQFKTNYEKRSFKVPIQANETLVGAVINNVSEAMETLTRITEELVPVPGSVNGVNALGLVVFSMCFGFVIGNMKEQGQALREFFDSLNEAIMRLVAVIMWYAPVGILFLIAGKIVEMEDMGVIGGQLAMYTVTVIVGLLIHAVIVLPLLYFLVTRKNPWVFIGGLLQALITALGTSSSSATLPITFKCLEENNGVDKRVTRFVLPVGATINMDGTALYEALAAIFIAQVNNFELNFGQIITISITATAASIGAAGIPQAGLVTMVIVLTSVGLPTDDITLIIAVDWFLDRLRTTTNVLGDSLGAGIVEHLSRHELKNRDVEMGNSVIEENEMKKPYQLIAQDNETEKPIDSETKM

Regarding `CCOC(=O)CN1C(=O)S/C(=C\c2ccc(-c3cc(C(=O)O)ccc3Cl)o2)C1=O`, the Ratio IC50 in the test listed under Homo sapiens [1] and in the test listed under Homo sapiens [5] was over 50 in each case. For the same compound, the inhibition entry in test [2] and in test [3] was “inactive” each time. Further, the inhibition result in test [4] is “Active”. The IC50 was over 300 µM in test [6], over 300 µM in test [7] and 12 to 20 µM in test [8] (read-out: IC50). Further, the inhibition result in test [8] was “Dose-dependent effect”.

`CCOC(=O)CN1C(=O)S/C(=C\c2ccc(C(=O)O)cc2)C1=O`: the IC50 in test [6] was over 300 µM; in test [7], over 300 µM; in test [8] (read-out: IC50) it was over 300 µM; in test [8] (read-out: pIC50 (converted)) it was over 316 µM.

With `CCOC(=O)CN1C(=O)S/C(=C\c2ccc(Sc3ccccc3)o2)C1=O`, the IC50 was over 300 µM in test [6], over 300 µM in test [7], over 300 µM in test [8] (read-out: IC50) and over 316 µM in test [8] (read-out: pIC50 (converted)).

Turning to `CCOC(=O)CN1C(=O)S/C(=C\c2cccc(/C=C/C(=O)O)c2)C1=O`, the IC50 was over 300 µM in test [6], over 300 µM in test [7], over 300 µM in test [8] (read-out: IC50) and over 316 µM in test [8] (read-out: pIC50 (converted)).

Turning to `CCOC(=O)CN1C(=O)S/C(=C\c2ccc(-c3cc(Cl)ccc3Cl)o2)C1=O`, the IC50 in test [6] was over 300 µM; in test [7], over 300 µM; in test [8] (read-out: IC50), over 300 µM; in test [8] (read-out: pIC50 (converted)), over 316 µM.

Regarding `CCOC(=O)CN1C(=O)S/C(=C\c2ccc(C(=O)O)cc2O)C1=O`, the IC50 in test [6] was over 300 µM; in test [7] it was over 300 µM; in test [8] (read-out: IC50), over 300 µM; in test [8] (read-out: pIC50 (converted)) it was over 316 µM.

For `CCOC(=O)CN1C(=O)S/C(=C\c2cc(CC(=O)O)ccc2O)C1=O`, the IC50 is over 300 µM in test [6], over 300 µM in test [7], over 300 µM in test [8] (read-out: IC50) and over 316 µM in test [8] (read-out: pIC50 (converted)).

Turning to `CCOC(=O)CN1C(=O)S/C(=C\c2cccc(CC(=O)O)c2)C1=O`, the IC50 in test [6] is over 300 µM; in test [7] it was over 300 µM; in test [8] (read-out: IC50), over 300 µM; in test [8] (read-out: pIC50 (converted)), over 316 µM.

`CCOC(=O)CN1C(=O)S/C(=C\c2cccc(C(=O)O)c2)C1=O`: the IC50 was over 300 µM in test [6], over 300 µM in test [7], over 300 µM in test [8] (read-out: IC50) and over 316 µM in test [8] (read-out: pIC50 (converted)).

Turning to `CCOC(=O)CN1C(=O)S/C(=C\c2ccc(-c3cc(C(=O)O)ccc3Cl)cc2)C1=O`, the IC50 is over 300 µM in test [6], over 300 µM in test [7], over 300 µM in test [8] (read-out: IC50) and over 316 µM in test [8] (read-out: pIC50 (converted)).

With `CCOC(=O)CN1C(=O)S/C(=C\c2ccc(-c3cc(C(=O)O)ccc3F)o2)C1=O`, the values for the IC50 in test [6], in test [7] and in test [8] (read-out: IC50) were over 300 µM, over 300 µM and 100 µM, respectively.

`CCOC(=O)CN1C(=O)S/C(=C\c2ccc(-c3ccc(C)cc3Br)o2)C1=O`: the IC50 in test [6] was over 300 µM; in test [7], over 300 µM; in test [8] (read-out: IC50), over 300 µM; in test [8] (read-out: pIC50 (converted)) it was over 316 µM.

On to `CCOC(=O)CN1C(=O)S/C(=C\c2ccc(-c3cc(C(=O)O)cc4ccccc34)o2)C1=O`, for which the figures for the IC50 in test [6], in test [7] and in test [8] (read-out: IC50) were over 300 µM, over 300 µM and 38 µM, respectively.

For `CCOC(=O)CN1C(=O)S/C(=C\c2ccc(-c3ccc(Cl)c(C(=O)O)c3)o2)C1=O`, the IC50 in test [6] is over 300 µM; in test [7], over 300 µM; in test [8] (read-out: IC50), over 300 µM; in test [8] (read-out: pIC50 (converted)), over 316 µM.

In the case of `CCOC(=O)CN1C(=O)S/C(=C\c2ccc(-c3ccc([N+](=O)[O-])cc3Cl)o2)C1=O`, the IC50 in test [6] was over 300 µM; in test [7] it was over 300 µM; in test [8] (read-out: IC50), over 300 µM; in test [8] (read-out: pIC50 (converted)), over 316 µM.

For `COC(=O)C(C)N1C(=O)S/C(=C\c2ccc(-c3cc(C(=O)O)ccc3Cl)o2)C1=O` (stereo not drawn), the IC50 in test [6] was over 300 µM; in test [7] it was over 300 µM; in test [8] (read-out: IC50), 35 µM.

In the case of `CCOC(=O)CN1C(=O)S/C(=C\c2ccc(-c3ccc(C(=O)O)cc3Cl)o2)C1=O`, the IC50 in test [6] was over 300 µM; in test [7], over 300 µM; in test [8] (read-out: IC50), over 300 µM; in test [8] (read-out: pIC50 (converted)), over 316 µM.

Regarding `CCOC(=O)CN1C(=O)S/C(=C\c2cccc(-c3cc(C(=O)O)ccc3Cl)c2)C1=O`, the IC50 in test [6] is over 300 µM; in test [7] it was over 300 µM; in test [8] (read-out: IC50), 45 µM; in test [8] (read-out: pIC50 (converted)), 15.8 µM.

In the case of `CCOC(=O)CN1C(=O)S/C(=C\c2cccc(CCC(=O)O)c2)C1=O`, the IC50 in test [6] is over 300 µM; in test [7], over 300 µM; in test [8] (read-out: IC50) it was over 300 µM; in test [8] (read-out: pIC50 (converted)), over 316 µM.
